The target in one data set is T1, Progesterone receptor (Homo sapiens, UniProt P06401).
T1 sequence (P06401 whole entry): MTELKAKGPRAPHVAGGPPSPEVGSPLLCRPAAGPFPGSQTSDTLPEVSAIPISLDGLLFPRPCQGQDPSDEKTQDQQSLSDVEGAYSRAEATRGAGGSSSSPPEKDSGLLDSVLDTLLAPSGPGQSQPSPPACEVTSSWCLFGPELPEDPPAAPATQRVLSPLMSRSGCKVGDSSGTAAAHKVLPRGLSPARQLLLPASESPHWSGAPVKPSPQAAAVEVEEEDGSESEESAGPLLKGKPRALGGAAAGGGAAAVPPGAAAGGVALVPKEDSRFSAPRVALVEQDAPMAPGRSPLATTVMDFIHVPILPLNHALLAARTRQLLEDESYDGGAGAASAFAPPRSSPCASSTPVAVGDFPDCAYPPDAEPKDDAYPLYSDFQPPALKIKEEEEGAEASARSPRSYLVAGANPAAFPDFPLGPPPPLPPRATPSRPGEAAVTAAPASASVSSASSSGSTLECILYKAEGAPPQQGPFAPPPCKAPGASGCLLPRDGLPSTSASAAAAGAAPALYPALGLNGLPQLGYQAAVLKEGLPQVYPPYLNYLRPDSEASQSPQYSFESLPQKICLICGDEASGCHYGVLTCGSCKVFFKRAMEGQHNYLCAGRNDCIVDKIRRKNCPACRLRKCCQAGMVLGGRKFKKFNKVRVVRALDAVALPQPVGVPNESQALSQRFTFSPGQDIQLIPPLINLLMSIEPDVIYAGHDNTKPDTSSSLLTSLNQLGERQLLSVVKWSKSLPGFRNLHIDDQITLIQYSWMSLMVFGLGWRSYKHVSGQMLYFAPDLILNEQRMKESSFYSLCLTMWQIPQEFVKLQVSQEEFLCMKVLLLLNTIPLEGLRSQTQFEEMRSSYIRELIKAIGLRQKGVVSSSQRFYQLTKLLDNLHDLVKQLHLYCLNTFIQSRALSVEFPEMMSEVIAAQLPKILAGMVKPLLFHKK
Put plainly: Displacement of [3H]-methyltrienolone from human progesterone receptor expressed in HEK293 cells. Format: cell-based. A digest of the protocol:
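Competition binding used lysates of HEK293 cells overexpressing the human receptor. The tracer was ³H-aldosterone for MR and ³H-methyltrienolone for PR. Competitor was tested from 0.01 nM to 10 μM. IC50 was converted to Ki by Cheng–Prusoff. Values are means of at least three experiments, each run in triplicate.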
(In general: Displacement assays read how much labelled ligand stays bound in the presence of the test substance.)

Data set [1] can be described thus: Tmax in Lewis rat collagen-induced arthritis model at 3 to 30 mg/kg, po after 15 days. Details: dose 3-30 mg/kg, route oral. The conditions noted are these: in vivo. Format: ADME, organism-based.
The test system of data set [2] is Rattus norvegicus. Put plainly: Antiinflammatory activity in po dosed Sprague-Dawley rat assessed as inhibition of carrageenan-induced paw edema incubated for 2 hrs prior to carrageenan challenge measured after 5 hrs […]. Format: functional. (In the carrageenan paw model, swelling and tenderness develop within hours.)
Data set [3] concerns Rattus norvegicus. Put plainly: Antiinflammatory activity in po dosed Sprague-Dawley rat assessed as inhibition of carrageenan-induced IL-1beta secretion incubated for 2 hrs prior to carrageenan challenge measured after 5 hrs by ELISA. Format: functional. A digest of the protocol:
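Male Sprague-Dawley rats (n = 5/group) were dosed at t = 0, and carrageenan was injected into the rear footpad at 2 h. At 5 h the animals were euthanised and the hindpaws weighed to measure edema. Paw exudate was assayed for IL-1β by ELISA.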
For orientation: ELISA stands for enzyme-linked immunosorbent assay.

Data set [4] can be described thus: Half life in Sprague-Dawley rat at 3 mg/kg, iv. Format: ADME, organism-based. To be noted: in vivo. Details: dose 3 mg/kg, route intravenous. A digest of the protocol: (§1)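 Cannulated male Sprague-Dawley rats, fasted overnight, given a single 3 mpk dose at t = 0. The iv vehicle was 20% microemulsion/80% DI water and the po vehicle CMC/tween in DI water. Plasma was analysed for parent compound by LC/MS-MS, and exposure, half-life, Vd, clearance and bioavailability were calculated.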

Data set [5] can be described thus: Half life in Lewis rat collagen-induced arthritis model at 3 to 30 mg/kg, po after 15 days. Set-up: dose 3-30 mg/kg, route oral. Format: ADME, organism-based. To be noted: in vivo.
Data set [6] is described as follows: AUC in Sprague-Dawley rat at 3 mg/kg, po. The data set is classed as ADME, organism-based. To be noted: plasma. Details: dose 3 mg/kg, route oral. In outline: as §1
Data set [7] can be described thus: Clearance in Sprague-Dawley rat at 3 mg/kg, iv. The data set is classed as ADME, organism-based. Set-up: dose 3 mg/kg, route intravenous. To be noted: in vivo. In outline:
as §1

The target in data set [8] is T2, Glucocorticoid receptor (Homo sapiens) (UniProt P04150).
T2 sequence (whole entry): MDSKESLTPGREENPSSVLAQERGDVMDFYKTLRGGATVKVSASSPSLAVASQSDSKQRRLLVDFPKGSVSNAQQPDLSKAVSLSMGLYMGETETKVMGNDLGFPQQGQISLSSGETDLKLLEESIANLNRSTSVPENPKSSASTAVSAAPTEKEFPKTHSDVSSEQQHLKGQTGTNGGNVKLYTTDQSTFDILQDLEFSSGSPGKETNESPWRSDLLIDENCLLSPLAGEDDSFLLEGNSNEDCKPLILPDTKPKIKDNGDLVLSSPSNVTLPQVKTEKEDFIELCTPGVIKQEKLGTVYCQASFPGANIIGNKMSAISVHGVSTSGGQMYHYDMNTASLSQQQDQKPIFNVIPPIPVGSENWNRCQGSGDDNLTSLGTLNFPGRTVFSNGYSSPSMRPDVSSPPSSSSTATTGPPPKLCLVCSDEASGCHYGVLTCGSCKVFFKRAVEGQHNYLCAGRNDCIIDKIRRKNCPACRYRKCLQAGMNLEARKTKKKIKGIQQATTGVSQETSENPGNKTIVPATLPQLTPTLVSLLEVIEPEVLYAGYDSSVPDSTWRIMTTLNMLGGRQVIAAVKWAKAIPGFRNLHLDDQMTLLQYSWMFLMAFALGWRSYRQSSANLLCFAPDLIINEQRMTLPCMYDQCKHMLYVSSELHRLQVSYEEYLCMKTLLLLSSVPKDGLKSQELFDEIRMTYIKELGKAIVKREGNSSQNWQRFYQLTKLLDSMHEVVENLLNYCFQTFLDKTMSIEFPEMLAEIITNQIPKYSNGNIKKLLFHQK
Put plainly: Transactivation of human glucocorticoid receptor expressed in HEK293 cells at 10 uM after 24 hrs by luciferase reporter gene assay relative to control. Format: cell-based. A digest of the protocol:
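HEK293 cells were transfected in DMEM with 5% charcoal-stripped FBS, using a CMV-hGR plasmid and a luciferase reporter driven by 2×GRE plus the TK promoter. After overnight incubation, cells were replated and exposed to compound for 24 h, then lysed for luciferase readout.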

The nature of data set [9]: Volume of distribution in Sprague-Dawley rat at 3 mg/kg, iv. The data set is classed as ADME, organism-based. Details: dose 3 mg/kg, route intravenous. To be noted: in vivo. In outline:
as §1

A short description of data set [10]: Antiinflammatory activity in PMA-differentiated human U937 cells assessed as inhibition of LPS-induced TNFalpha production incubated for 60 mins prior to LPS challenge measured after 24 hrs. Format: functional, cell-based. The conditions noted are these: U-937. In outline: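 U-937 cells (100 000/well) were differentiated with 20 nM PMA overnight at 37 °C, then refed with PMA-free medium. Cells were pretreated with compound for 60 min, then stimulated with LPS (stock 400 ng/mL) for 24 h at 37 °C. Secreted TNFα was measured by EIA/RIA. Ten-point half-log dilutions were used, each concentration in triplicate.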

The test system of data set [11] is Rattus norvegicus. Put plainly: Antiinflammatory activity in po dosed Lewis rat collagen-induced arthritis model assessed as reduction in ankle diameter administered for 15 days measured during compound dosing. The data set is classed as functional, organism-based. A digest of the protocol: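 Female Lewis rats received collagen injected at the tail base, and disease developed over 14 d. Responding rats (groups of n = 10) were then dosed orally once daily for the next 15 d. Ankle/paw diameter was measured throughout the live phase and summarised as AUC. Hindpaw histology was scored blind from 0 (normal) to 5 (vehicle-level). Statistics used Student's t test vs vehicle, p < 0.01.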

The compound `C/C(=C1/c2ccccc2COc2ccccc21)c1cccc(NS(C)(=O)=O)c1` returned a Ki on Progesterone receptor of 6.17 nM.
Same read-out and setting: the same measure for `CS(=O)(=O)Nc1cccc(C=C2c3ccccc3CCc3ccccc32)c1`: 99 nM.
Same read-out and setting: next, `CC/C(=C1/c2ccccc2COc2ccccc21)c1cccc(NS(C)(=O)=O)c1`: 15.5 nM.
In the case of `CC/C(=C1\c2ccccc2OCc2cccc(OC)c21)c1cccc(NS(C)(=O)=O)c1`, the Tmax in data set [1] stood at 1 h. Also, the ED50 in the data set with Rattus norvegicus [2] came to 2.8 mg/kg; in the data set with Rattus norvegicus [3], 1.7 mg/kg. In addition, the half-life in data set [4] and in [5] was 1.4 h in each case. Also, in [6], the AUC is 1300 ng·h/mL. The same compound came in with a clearance in data set [7] of 56 mL/min/kg. Moreover, the Efficacy in data set [8] came to 53%. The compound also gave a Ki at Progesterone receptor of 26.8 nM. The compound further showed a Vd in [9] of 7 L/kg. The IC50 in [10] was found to be 19.1 nM. Further, the Activity entry with Rattus norvegicus [11] is “Dose-dependent effect”.

Usually Ki stands for the equilibrium dissociation constant of an inhibitor or competing ligand from its target. A higher Ki goes with a looser hold on the target. What is called Tmax is the time from dosing to the highest level. As a reminder, the ED50 is the dose that gives a 50% effect, or the effect in half of the subjects. For orientation: half-life means the time needed for the level to fall by half in the phase considered. By AUC is commonly meant the area under the concentration-time curve, a measure of exposure. A lower AUC goes with less exposure. The term clearance denotes a measure of how efficiently the substance is removed, as volume per time. Low readings indicate a low capacity for elimination, high ones a high capacity for elimination. What is called Vd is a proportionality between amount in the body and measured concentration, not a real space. A high value points to wide distribution into tissue. Usually IC50 stands for the concentration at which inhibition is half-maximal.

For the origin of these results see ChEMBL document CHEMBL3120138, “Glucocorticoid receptor modulators informed by crystallography lead to a new rationale for receptor selectivity, function, and implications for structure-based design” (J Med Chem, 2014).
